The compounds below were run against Integrin alpha-IIb/beta-3 (Homo sapiens, UniProt P05106+P08514) (assay: Inhibition of biotinylated fibrinogen binding to human GP 2b/3a after 2 hrs by solid-phase competitive displacement assay).
Format: protein-complex assay
Summary of the method: (§1)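 Solid-phase competition with isolated human receptor (GPIIb/IIIa or GPV/IIIa) adsorbed overnight at 4 °C in Tris/NaCl buffer with 1 mM Ca2+, Mg2+ and Mn2+, pH 7.4. Blocked with 1% BSA. Serially diluted compounds plus biotinylated human fibrinogen incubated 2 h at room temperature. Bound fibrinogen detected with peroxidase anti-biotin antibody and chemiluminescence. Duplicates, at least three runs; IC50 from sigmoid fit.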

Row | Structure (SMILES) | IC50
1 | CCOC(=O)C(=O)N(Cc1ccccc1)c1ccc2c(c1)OC[C@H](COc1ccc(C(=N)N)cc1)O2.O=C(O)C(F)(F)F | > 200 µM
2 | N=C(N)c1ccc(OC[C@H]2COc3cc(N(Cc4ccccc4)C(=O)C(=O)O)ccc3O2)cc1 | 0.665 µM
3 | N=C(N)c1ccc(OC[C@H]2COc3ccc(N(Cc4ccccc4)C(=O)C(=O)O)cc3O2)cc1 | 42.6 µM
4 | N=C(N)c1ccc(OC[C@@H]2COc3ccc(N(Cc4ccccc4)C(=O)C(=O)O)cc3O2)cc1 | 17.6 µM
5 | CCOC(=O)C(=O)N(Cc1ccccc1)c1ccc2c(c1)OC[C@@H](COc1ccc(C(=N)N)cc1)O2.O=C(O)C(F)(F)F | > 200 µM
6 | CCOC(=O)C(=O)N(Cc1ccccc1)c1ccc2c(c1)O[C@@H](COc1ccc(C(=N)N)cc1)CO2.O=C(O)C(F)(F)F | > 200 µM
7 | N=C(N)c1ccc(OC[C@@H]2COc3cc(N(Cc4ccccc4)C(=O)C(=O)O)ccc3O2)cc1 | 1.21 µM
8 | CCOC(=O)C(=O)N(Cc1ccccc1)c1ccc2c(c1)O[C@H](COc1ccc(C(=N)N)cc1)CO2.O=C(O)C(F)(F)F | > 200 µM

What follows are compounds tested against Integrin alpha-V/beta-3 (Homo sapiens, UniProt P05106+P06756) (assay: Inhibition of biotinylated fibrinogen binding to human alphavbeta3 integrin receptor after 2 hrs by solid-phase competitive displacement assay).
Format: protein-complex assay
Summary of the method: as §1

Row | Structure (SMILES) | IC50
9 | CCOC(=O)C(=O)N(Cc1ccccc1)c1ccc2c(c1)OC[C@H](COc1ccc(C(=N)N)cc1)O2.O=C(O)C(F)(F)F | > 200 µM
10 | N=C(N)c1ccc(OC[C@H]2COc3cc(N(Cc4ccccc4)C(=O)C(=O)O)ccc3O2)cc1 | > 200 µM
11 | N=C(N)c1ccc(OC[C@H]2COc3ccc(N(Cc4ccccc4)C(=O)C(=O)O)cc3O2)cc1 | > 200 µM
12 | N=C(N)c1ccc(OC[C@@H]2COc3ccc(N(Cc4ccccc4)C(=O)C(=O)O)cc3O2)cc1 | > 200 µM
13 | CCOC(=O)C(=O)N(Cc1ccccc1)c1ccc2c(c1)OC[C@@H](COc1ccc(C(=N)N)cc1)O2.O=C(O)C(F)(F)F | > 200 µM
14 | CCOC(=O)C(=O)N(Cc1ccccc1)c1ccc2c(c1)O[C@@H](COc1ccc(C(=N)N)cc1)CO2.O=C(O)C(F)(F)F | > 200 µM
15 | N=C(N)c1ccc(OC[C@@H]2COc3cc(N(Cc4ccccc4)C(=O)C(=O)O)ccc3O2)cc1 | > 200 µM
16 | CCOC(=O)C(=O)N(Cc1ccccc1)c1ccc2c(c1)O[C@H](COc1ccc(C(=N)N)cc1)CO2.O=C(O)C(F)(F)F | > 200 µM

Organism: Homo sapiens
Assay: Selectivity ratio of Ki for factor 10a (unknown origin) to Ki for thrombin (unknown origin)

Row | Structure (SMILES) | Ratio Ki
17 | CCOC(=O)C(=O)N(Cc1ccccc1)c1ccc2c(c1)OC[C@H](COc1ccc(C(=N)N)cc1)O2.O=C(O)C(F)(F)F | 3.46
18 | N=C(N)c1ccc(OC[C@H]2COc3cc(N(Cc4ccccc4)C(=O)C(=O)O)ccc3O2)cc1 | 1.17
19 | N=C(N)c1ccc(OC[C@H]2COc3ccc(N(Cc4ccccc4)C(=O)C(=O)O)cc3O2)cc1 | 19.1
20 | N=C(N)c1ccc(OC[C@@H]2COc3ccc(N(Cc4ccccc4)C(=O)C(=O)O)cc3O2)cc1 | 0.47
21 | CCOC(=O)C(=O)N(Cc1ccccc1)c1ccc2c(c1)OC[C@@H](COc1ccc(C(=N)N)cc1)O2.O=C(O)C(F)(F)F | 1.3
22 | CCOC(=O)C(=O)N(Cc1ccccc1)c1ccc2c(c1)O[C@@H](COc1ccc(C(=N)N)cc1)CO2.O=C(O)C(F)(F)F | 35.9
23 | N=C(N)c1ccc(OC[C@@H]2COc3cc(N(Cc4ccccc4)C(=O)C(=O)O)ccc3O2)cc1 | 1.3
24 | CCOC(=O)C(=O)N(Cc1ccccc1)c1ccc2c(c1)O[C@H](COc1ccc(C(=N)N)cc1)CO2.O=C(O)C(F)(F)F | 0.95

Organism: Homo sapiens
Assay: Selectivity ratio of Ki for trypsin (unknown origin) to Ki for thrombin (unknown origin)

Row | Structure (SMILES) | Ratio Ki
25 | CCOC(=O)C(=O)N(Cc1ccccc1)c1ccc2c(c1)OC[C@H](COc1ccc(C(=N)N)cc1)O2.O=C(O)C(F)(F)F | 0.65
26 | N=C(N)c1ccc(OC[C@H]2COc3cc(N(Cc4ccccc4)C(=O)C(=O)O)ccc3O2)cc1 | 0.28
27 | N=C(N)c1ccc(OC[C@H]2COc3ccc(N(Cc4ccccc4)C(=O)C(=O)O)cc3O2)cc1 | 1
28 | N=C(N)c1ccc(OC[C@@H]2COc3ccc(N(Cc4ccccc4)C(=O)C(=O)O)cc3O2)cc1 | 0.51
29 | CCOC(=O)C(=O)N(Cc1ccccc1)c1ccc2c(c1)OC[C@@H](COc1ccc(C(=N)N)cc1)O2.O=C(O)C(F)(F)F | 0.39
30 | CCOC(=O)C(=O)N(Cc1ccccc1)c1ccc2c(c1)O[C@@H](COc1ccc(C(=N)N)cc1)CO2.O=C(O)C(F)(F)F | 2.71
31 | N=C(N)c1ccc(OC[C@@H]2COc3cc(N(Cc4ccccc4)C(=O)C(=O)O)ccc3O2)cc1 | 0.3
32 | CCOC(=O)C(=O)N(Cc1ccccc1)c1ccc2c(c1)O[C@H](COc1ccc(C(=N)N)cc1)CO2.O=C(O)C(F)(F)F | 1.32

Each compound was assayed against Trypsin (Homo sapiens, UniProt P07477+P07478+P35030) (assay: Inhibition of trypsin (unknown origin) using S-2222 as substrate preincubated with enzyme for 15 mins prior to substrate addition measured every 10 s by amidolytic method).
Format: protein assay
Summary of the method: (§2)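 Chromogenic amidolytic assay read at 405 nm, 25 °C, with final enzyme levels: thrombin 0.5 NIH E/mL with S-2238 at 20 and 40 µM; factor Xa 1 mBAEE E/mL with S-2222 at 100 and 200 µM; trypsin 0.5 nkat/mL with S-2222 at 50 and 100 µM. Inhibitor diluted from DMSO stock to 0.5–100 µM, three concentrations, triplicate. Ki by Cheng–Prusoff from initial rates, averaged over all combinations.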

Row | Structure (SMILES) | Ki
33 | CCOC(=O)C(=O)N(Cc1ccccc1)c1ccc2c(c1)OC[C@H](COc1ccc(C(=N)N)cc1)O2.O=C(O)C(F)(F)F | 0.283 µM
34 | N=C(N)c1ccc(OC[C@H]2COc3cc(N(Cc4ccccc4)C(=O)C(=O)O)ccc3O2)cc1 | 0.463 µM
35 | N=C(N)c1ccc(OC[C@H]2COc3ccc(N(Cc4ccccc4)C(=O)C(=O)O)cc3O2)cc1 | 0.267 µM
36 | N=C(N)c1ccc(OC[C@@H]2COc3ccc(N(Cc4ccccc4)C(=O)C(=O)O)cc3O2)cc1 | 1.37 µM
37 | CCOC(=O)C(=O)N(Cc1ccccc1)c1ccc2c(c1)OC[C@@H](COc1ccc(C(=N)N)cc1)O2.O=C(O)C(F)(F)F | 0.644 µM
38 | CCOC(=O)C(=O)N(Cc1ccccc1)c1ccc2c(c1)O[C@@H](COc1ccc(C(=N)N)cc1)CO2.O=C(O)C(F)(F)F | 0.21 µM
39 | N=C(N)c1ccc(OC[C@@H]2COc3cc(N(Cc4ccccc4)C(=O)C(=O)O)ccc3O2)cc1 | 1.55 µM
40 | CCOC(=O)C(=O)N(Cc1ccccc1)c1ccc2c(c1)O[C@H](COc1ccc(C(=N)N)cc1)CO2.O=C(O)C(F)(F)F | 0.894 µM

What follows are compounds tested against Coagulation factor X (Homo sapiens, UniProt P00742) (assay: Inhibition of factor 10a (unknown origin) using S-2222 as substrate preincubated with enzyme for 15 mins prior to substrate addition measured every 10 s by amidolytic method).
Summary of the method: as §2

Row | Structure (SMILES) | Ki
41 | CCOC(=O)C(=O)N(Cc1ccccc1)c1ccc2c(c1)OC[C@H](COc1ccc(C(=N)N)cc1)O2.O=C(O)C(F)(F)F | 1.51 µM
42 | N=C(N)c1ccc(OC[C@H]2COc3cc(N(Cc4ccccc4)C(=O)C(=O)O)ccc3O2)cc1 | 1.96 µM
43 | N=C(N)c1ccc(OC[C@H]2COc3ccc(N(Cc4ccccc4)C(=O)C(=O)O)cc3O2)cc1 | 5.08 µM
44 | N=C(N)c1ccc(OC[C@@H]2COc3ccc(N(Cc4ccccc4)C(=O)C(=O)O)cc3O2)cc1 | 1.27 µM
45 | CCOC(=O)C(=O)N(Cc1ccccc1)c1ccc2c(c1)OC[C@@H](COc1ccc(C(=N)N)cc1)O2.O=C(O)C(F)(F)F | 2.15 µM
46 | CCOC(=O)C(=O)N(Cc1ccccc1)c1ccc2c(c1)O[C@@H](COc1ccc(C(=N)N)cc1)CO2.O=C(O)C(F)(F)F | 2.7 µM
47 | N=C(N)c1ccc(OC[C@@H]2COc3cc(N(Cc4ccccc4)C(=O)C(=O)O)ccc3O2)cc1 | 5.19 µM
48 | CCOC(=O)C(=O)N(Cc1ccccc1)c1ccc2c(c1)O[C@H](COc1ccc(C(=N)N)cc1)CO2.O=C(O)C(F)(F)F | 0.637 µM

The compounds below were run against Prothrombin (Homo sapiens, UniProt P00734) (assay: Inhibition of thrombin (unknown origin) using S-2238 as substrate preincubated with enzyme for 15 mins prior to substrate addition measured every 10 s by amidolytic method).
Summary of the method: as §2

Row | Structure (SMILES) | Ki
49 | CCOC(=O)C(=O)N(Cc1ccccc1)c1ccc2c(c1)OC[C@H](COc1ccc(C(=N)N)cc1)O2.O=C(O)C(F)(F)F | 0.436 µM
50 | N=C(N)c1ccc(OC[C@H]2COc3cc(N(Cc4ccccc4)C(=O)C(=O)O)ccc3O2)cc1 | 1.67 µM
51 | N=C(N)c1ccc(OC[C@H]2COc3ccc(N(Cc4ccccc4)C(=O)C(=O)O)cc3O2)cc1 | 0.266 µM
52 | N=C(N)c1ccc(OC[C@@H]2COc3ccc(N(Cc4ccccc4)C(=O)C(=O)O)cc3O2)cc1 | 2.69 µM
53 | CCOC(=O)C(=O)N(Cc1ccccc1)c1ccc2c(c1)OC[C@@H](COc1ccc(C(=N)N)cc1)O2.O=C(O)C(F)(F)F | 1.65 µM
54 | CCOC(=O)C(=O)N(Cc1ccccc1)c1ccc2c(c1)O[C@@H](COc1ccc(C(=N)N)cc1)CO2.O=C(O)C(F)(F)F | 0.0778 µM
55 | N=C(N)c1ccc(OC[C@@H]2COc3cc(N(Cc4ccccc4)C(=O)C(=O)O)ccc3O2)cc1 | 5.18 µM
56 | CCOC(=O)C(=O)N(Cc1ccccc1)c1ccc2c(c1)O[C@H](COc1ccc(C(=N)N)cc1)CO2.O=C(O)C(F)(F)F | 0.675 µM

Source: ChEMBL document CHEMBL2331149, “Towards dual antithrombotic compounds - balancing thrombin inhibitory and fibrinogen GPIIb/IIIa binding inhibitory activities of 2,3-dihydro-1,4-benzodioxine derivatives through regio- and stereoisomerism” (Eur J Med Chem, 2013)
